Experimental data taken from ChEMBL document CHEMBL4354866, “TREK Channel Family Activator with a Well-Defined Structure-Activation Relationship for Pain and Neurogenic Inflammation” (J Med Chem, 2020).
Positions count from the first letter of the chain named. Activity calls are given as the source filed them.

Experiments:
Mus musculus [1] = test: Analgesic activity in cerulein-induced mouse model of acute pancreatitis assessed as reduction in myeloperoxidase activity at 10 mg/kg, ip administered at 2 hrs interval for 10 hrs starting from post-first cerulein challenge and measured 12 hrs post-first cerulein challenge; type: functional, organism-based
Summary of the method: (§1)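 Cerulein pancreatitis: 7 hourly i.p. injections of 50 µg/kg; 10 mg/kg compound i.p. at 2, 4, 6, 8 and 10 h. Mice killed at 12 h and pancreas harvested for MPO activity and H&E histology. Ten random fields per slide scored blind by two observers for edema, inflammatory infiltration and acinar necrosis; n = 6.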

[2] = target: T1, Potassium channel subfamily K member 2 (Homo sapiens) (UniProt O95069); test: Activation of recombinant human TREK1 expressed in HEK293T cells assessed as increase in K+ current amplitude measured after compound washout by whole cell voltage clamp electrophysiological analysis; type: cell-based
T1 sequence (whole entry): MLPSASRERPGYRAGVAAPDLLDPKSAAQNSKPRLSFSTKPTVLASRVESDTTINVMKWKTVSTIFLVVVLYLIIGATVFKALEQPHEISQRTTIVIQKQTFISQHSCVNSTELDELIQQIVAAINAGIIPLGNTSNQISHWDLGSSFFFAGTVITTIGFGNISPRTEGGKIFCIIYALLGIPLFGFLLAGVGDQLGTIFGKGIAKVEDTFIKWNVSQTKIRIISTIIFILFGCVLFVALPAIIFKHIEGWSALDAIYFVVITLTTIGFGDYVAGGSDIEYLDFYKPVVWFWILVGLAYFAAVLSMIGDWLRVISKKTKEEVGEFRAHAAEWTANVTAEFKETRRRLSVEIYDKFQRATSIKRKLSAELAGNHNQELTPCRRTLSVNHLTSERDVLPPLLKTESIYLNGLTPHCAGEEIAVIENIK
Summary of the method: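 HEK-293T cells expressing human TREK-1, whole-cell clamp. Current recorded during extracellular compound application and again after washout.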

Mus musculus [3] = test: Analgesic activity in cerulein-induced mouse model of acute pancreatitis assessed as reduction in mechanical allodynia at 10 mg/kg, ip administered at 2 hrs interval for 10 hrs starting from post-first cerulein challenge and measured 0.5 hrs post-last cerulein challenge by von frey test; type: functional, organism-based
Summary of the method: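 Acute pancreatitis induced by 7 hourly i.p. injections of cerulein (50 µg/kg in ice-cold PBS); controls received PBS. Compound 10 mg/kg i.p. or vehicle at 2, 4, 6, 8 and 10 h. Von Frey testing (ascending filaments) started 0.5 h after the last cerulein injection.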

Mus musculus [4] = test: Analgesic activity in CFA-induced mouse model of chronic inflammatory pain assessed as increase in paw withdrawal latency at 5 mg/kg, ip measured up to 60 mins by Hargreaves test; type: functional, organism-based
Summary of the method: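 CFA (20 μl) injected subcutaneously into the left hindpaw of mice. Compound given i.p. in 5% DMSO/5% Tween 80/90% saline. Heat withdrawal latency recorded with a 5 min inter-stimulation period.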

[5] = tested on: T2, Potassium channel subfamily K member 2 (Homo sapiens), O95069 [F160A]; test: Activation of recombinant human TREK1 F160A mutant expressed in HEK293T cells assessed as increase in K+ current amplitude by whole cell voltage clamp electrophysiological analysis; type: cell-based
T2 sequence (whole entry): T1 sequence (whole entry) with F160A
Summary of the method: (§2)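 Transiently transfected HEK-293T cells, whole-cell voltage clamp. Held at -60 mV, 500-ms ramp -120 to +60 mV. Pipette (mM) 140 KCl, 5 EGTA, 10 HEPES, pH 7.4; external 145 NaCl, 4 KCl, pH 7.3. Compound diluted from 10 mM DMSO stock and applied extracellularly. Current increase over control fitted to concentration–response curves for EC50.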

[6] = target: Potassium channel subfamily K member 2 (Homo sapiens, UniProt O95069, W290A); test: Activation of recombinant human TREK1 W290A mutant expressed in HEK293T cells assessed as increase in K+ current amplitude by whole cell voltage clamp electrophysiological analysis; type: cell-based; summary of the method: as §2
[7] = target: T3, Potassium channel subfamily K member 2 (Homo sapiens, UniProt O95069); test: Activation of recombinant human TREK1 expressed in HEK293T cells assessed as increase in K+ current amplitude by whole cell voltage clamp electrophysiological analysis; type: cell-based; summary of the method: as §2
T3 sequence (O95069 whole entry): T1 sequence (whole entry)

Mus musculus [8] = test: (§3) Analgesic activity in cerulein-induced mouse model of acute pancreatitis assessed as reduction in pancreatic necrosis at 10 mg/kg, ip administered at 2 hrs interval for 10 hrs starting from post-first cerulein challenge and measured 12 hrs post-first cerulein challenge by H and E staining based histopathological analysis; type: functional, organism-based; summary of the method: as §1
[9] = target: T4, Potassium channel subfamily K member 2 (Rattus norvegicus) (UniProt Q920B6); test: Activation of TREK in depolarized Sprague-Dawley rat DRG neurons assessed as increase in K+ current amplitude at 10 uM by whole cell voltage clamp electrophysiological analysis relative to control
T4 sequence (whole entry): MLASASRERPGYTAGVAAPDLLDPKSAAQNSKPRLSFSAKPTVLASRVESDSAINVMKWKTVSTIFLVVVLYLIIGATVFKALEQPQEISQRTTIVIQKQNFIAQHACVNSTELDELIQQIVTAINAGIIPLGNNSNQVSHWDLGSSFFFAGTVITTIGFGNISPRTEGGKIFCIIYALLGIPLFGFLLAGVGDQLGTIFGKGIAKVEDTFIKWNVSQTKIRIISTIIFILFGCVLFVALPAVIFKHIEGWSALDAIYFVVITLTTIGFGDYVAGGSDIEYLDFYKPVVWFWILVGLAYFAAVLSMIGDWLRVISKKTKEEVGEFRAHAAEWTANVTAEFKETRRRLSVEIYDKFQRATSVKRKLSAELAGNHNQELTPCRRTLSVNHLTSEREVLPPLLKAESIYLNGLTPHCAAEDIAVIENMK

Mus musculus [10] = test: as §3, with “edema” for “necrosis”; type: functional, organism-based; summary of the method: as §1
[11] = target: T4, Potassium channel subfamily K member 2 (Rattus norvegicus); test: Activation of TREK in depolarized Sprague-Dawley rat DRG neurons assessed as resting membrane potential at 10 uM by whole cell […] electrophysiological analysis
Summary of the method: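 Dissociated rat DRG neurons in current clamp, held at 0 pA. Resting membrane potential recorded before and during 10 μM compound; n = 18 cells from 4 rats; paired t test.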

Mus musculus [12] = test: Analgesic activity in mouse model of spared nerve injury assessed as reduction in cold hyperalgesia at 5 mg/kg, ip measured at 7 days interval for up to 21 days post spared nerve injury by cold plantar test; type: functional, organism-based
Summary of the method: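 SNI mice acclimated 3 days on a 6 mm glass plate; compound 5 mg/kg i.p. A dry-ice-packed syringe was applied to the centre of the left hindpaw. Withdrawal latency timed by stopwatch, cut-off 30 s; n = 8–10.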

Sequence of Potassium channel subfamily K member 2 (Homo sapiens, UniProt O95069, W290A) (O95069 whole entry W290A): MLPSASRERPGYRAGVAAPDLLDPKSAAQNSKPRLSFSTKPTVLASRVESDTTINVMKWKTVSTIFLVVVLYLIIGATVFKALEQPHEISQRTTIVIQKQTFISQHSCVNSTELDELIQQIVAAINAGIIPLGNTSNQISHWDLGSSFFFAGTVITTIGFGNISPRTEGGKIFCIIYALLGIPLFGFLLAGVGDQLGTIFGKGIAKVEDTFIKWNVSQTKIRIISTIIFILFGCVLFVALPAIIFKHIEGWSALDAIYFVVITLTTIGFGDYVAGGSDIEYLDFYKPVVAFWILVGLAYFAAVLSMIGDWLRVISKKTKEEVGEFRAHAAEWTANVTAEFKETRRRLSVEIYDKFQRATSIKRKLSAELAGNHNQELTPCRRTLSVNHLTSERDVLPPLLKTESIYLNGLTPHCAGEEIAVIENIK

Activity [2]: inactive
Activity [5]: inactive
EC50 [6]: 3.91 µM
EC50 [7]: 12.8 µM
Activity [9]: 24%
Activity [11]: 1.12 mV
Compound: Cc1ccc2nc(-c3ccc(NC(=O)[C@@H]4CC[C@H](C(=O)O)C4)cc3)sc2c1
Activity (Mus musculus [1]): Active
Activity (Mus musculus [3]): Active
Activity (Mus musculus [4]): Active
Activity (Mus musculus [8]): Active
Activity (Mus musculus [10]): Active
Activity (Mus musculus [12]): Active
